We go through 5 molecules from ChEMBL document CHEMBL1649117, “GRL-02031, a novel nonpeptidic protease inhibitor (PI) containing a stereochemically defined fused cyclopentanyltetrahydrofuran potent against multi-PI-resistant human immunodeficiency virus type 1 in vitro” (Antimicrob Agents Chemother, 2009).

For data set [1], the system named is Human immunodeficiency virus 1. Nature of the data set: Antiviral activity against HIV1 A harboring L10I/I15V/E35D/N37E/K45R/I54V/L63P/A71V/V82T/L90M/I93L/C95F in protease encoding region infected in human PHA-PBC assessed as inhibition of p24 Gag protein production by ELISA. It is filed as functional, organism-based. As to conditions: Human immunodeficiency virus 1, A. The method, boiled down: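 Phytohemagglutinin-stimulated PBMs (10^6/ml) infected with 50 TCID50s of each primary isolate, cultured with or without drug in 10-fold serial dilutions. On day 7, supernatant p24 Gag was measured by automated chemiluminescent enzyme immunoassay. Triplicate.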
On the technique in general: ELISA stands for enzyme-linked immunosorbent assay.

Data set [2] in a line: Selectivity index, ratio of CC50 for human MT2 cells to EC50 for HIV1 LAI. It is filed as toxicity, cell-based. As to conditions: read-out: Selectivity Index.
In data set [3] the test system is Human immunodeficiency virus 1. Nature of the data set: Antiviral activity against HIV1 NL4-3 harboring L10F/V32I/M46I/I54M//A71V/I84V amino acid substitution in protease encoding region infected in human MT4 cells assessed as inhibition of p24 Gag protein production selected at 5 uM of amprenavir by ELISA. It is filed as functional, organism-based. The note with it: Human immunodeficiency virus 1, NL4-3, MT4. The method, boiled down:
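Cell-free passage used day-7 supernatants. Variants were then tested in MT-4 cells (10^5/ml) with 100 TCID50s, with or without drug, at 37°C. Day-7 p24 Gag was read by chemiluminescent immunoassay; EC50 vs drug-free control; triplicate.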

For data set [4], the system named is Human immunodeficiency virus 1. Nature of the data set: Ratio of EC50 for HIV1 JSL harboring L10I/L24I/L33F/E35D/M36I/N37S/M46L/I54V/R57K/I62V/L63P/A71V/G73S/82A in protease encoding region to EC50 for HIV1 ERS104pre. It is filed as functional.
Data set [5] deals with Human immunodeficiency virus 1. Nature of the data set: Ratio of EC50 for HIV1 NL4-3 harboring M46I/V82F/I84V amino acid substitution in protease encoding region to EC50 for HIV1 NL4-3. It is filed as functional. An outline of the steps:
(§1)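 MT-4 cells (10^5/ml) infected with 100 TCID50s of PI-selected HIV-1NL4-3 variants or the parental strain, with or without serial drug concentrations, at 37°C. Day 7 supernatant p24 Gag measured by chemiluminescent enzyme immunoassay. […] Triplicate. Ratio is variant EC50 over wild-type EC50.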

The test system of data set [6] is Human immunodeficiency virus 1. Nature of the data set: Ratio of EC50 for HIV1 NL4-3 harboring L10F/D30N/K45I/A71V/T74S amino acid substitution in protease encoding region to EC50 for HIV1 NL4-3. It is filed as functional.
Data set [7] relates to Human immunodeficiency virus 1. Nature of the data set: Antiviral activity against HIV1 NL4-3 harboring L10I/G48V/I54V/L90M amino acid substitution in protease encoding region infected in human MT4 cells assessed as inhibition of p24 Gag protein production selected at 5 uM of saquinavir by ELISA. It is filed as functional, organism-based. The note with it: Human immunodeficiency virus 1, NL4-3, MT4. The method, boiled down: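 HIV-1NL4-3 (500 TCID50s) was passaged in MT-4 cells, starting at 0.01–0.03 µM PI and raising the drug generally two- to threefold as virus propagated. Cell-free passage used day-7 supernatants. Variants were then tested in MT-4 cells (10^5/ml) with 100 TCID50s, with or without drug, at 37°C. Day-7 p24 Gag was read by chemiluminescent immunoassay; EC50 vs drug-free control; triplicate.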

Data set [8] relates to Human immunodeficiency virus 1. Put plainly: Antiviral activity against HIV1 JSL harboring L10I/L24I/L33F/E35D/M36I/N37S/M46L/I54V/R57K/I62V/L63P/A71V/G73S/82A in protease encoding region infected in human PHA-PBC assessed as inhibition of p24 Gag protein production by ELISA. As to conditions: Human immunodeficiency virus 1, JSL. It is filed as functional, organism-based. An outline of the steps:
(§2)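 Phytohemagglutinin-stimulated PBMs (10^6/ml) infected with 50 TCID50s of each primary isolate, cultured with or without drug in 10-fold serial dilutions. On day 7, supernatant p24 Gag was measured by automated chemiluminescent enzyme immunoassay. […] Triplicate.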

Data set [9] relates to Human immunodeficiency virus 1. Nature of the data set: Antiviral activity against HIV1 MOKW infected in human PHA-PBC assessed as inhibition of p24 Gag protein production by ELISA. It is filed as functional, organism-based. As to conditions: Human immunodeficiency virus 1, MOKW. The method, boiled down:
as §2

Data set [10] concerns Human immunodeficiency virus 1. Put plainly: Ratio of EC50 for HIV1 G harboring L10I/V11I/T12E/I15V/L19I/R41K/M46L/L63P/A71T/V82A/L90M in protease encoding region to EC50 for HIV1 ERS104pre. It is filed as functional.
Data set [11] relates to Human immunodeficiency virus 1. Put plainly: Ratio of EC50 for HIV1 C harboring L10I/I15V/K20R/L24I/M36I/M46L/I54V/I62V/L63P/K70Q/V82A/L89M in protease encoding region to EC50 for HIV1 ERS104pre. It is filed as functional.
The test system of data set [12] is Human immunodeficiency virus 1. Put plainly: Ratio of EC50 for HIV1 TM harboring L10I/K14R/R41K/M46L/I54V/L63P/A71V/V82A/L90M/I93L in protease encoding region to EC50 for HIV1 ERS104pre. It is filed as functional. An outline of the steps:
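PHA-stimulated PBMs (10^6/ml) infected with 50 TCID50s of primary HIV-1 isolate and cultured with 10-fold serial drug dilutions. Day 7 supernatant p24 Gag measured by chemiluminescent enzyme immunoassay. […] Triplicate. Ratio is resistant isolate EC50 over reference isolate EC50.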

Data set [13] concerns Human immunodeficiency virus 1. Nature of the data set: Ratio of EC50 for HIV1 NL4-3 harboring L23I/K43I/M46I/I50L/G51A/A71V amino acid substitution in protease encoding region to EC50 for HIV1 NL4-3. It is filed as functional. The method, boiled down:
as §1

Data set [14] relates to Human immunodeficiency virus 1. Nature of the data set: Antiviral activity against HIV1 MM harboring L10I/K43T/M46L/I54V/L63P/A71V/V82A/L90M/Q92K in protease encoding region infected in human PHA-PBC assessed as inhibition of p24 Gag protein production by ELISA. It is filed as functional, organism-based. As to conditions: Human immunodeficiency virus 1, MM. The method, boiled down:
as §2

The test system of data set [15] is Human immunodeficiency virus 1. Nature of the data set: Antiviral activity against HIV1 C harboring L10I/I15V/K20R/L24I/M36I/M46L/I54V/I62V/L63P/K70Q/V82A/L89M in protease encoding region infected in human PHA-PBC assessed as inhibition of p24 Gag protein production by ELISA. It is filed as functional, organism-based. The note with it: Human immunodeficiency virus 1, C. The method, boiled down:
as §2

Data set [16] deals with Human immunodeficiency virus 1. Nature of the data set: Antiviral activity against HIV1 subtype E 92TH019 infected in human PHA-PBM cells after 7 days by MTT assay. It is filed as functional, organism-based. The note with it: Human immunodeficiency virus 1, subtype E 92TH019, PBMC, 168 h. A general note: Formazan colour is commonly taken as a measure of viable cells.
For data set [17], the system named is Human immunodeficiency virus 1. Nature of the data set: Ratio of EC50 for amprenavir to compound against HIV1 NL4-3 harboring L10F mutation in protease encoding region infected in human […] cells. It is filed as functional.
The test system of data set [18] is Human immunodeficiency virus 1. Put plainly: Antiviral activity against HIV1 Ba-L infected in human PHA-PBM cells after 7 days by MTT assay. It is filed as functional, organism-based. As to conditions: Human immunodeficiency virus 1, Ba-L, PBMC, 168 h.
In data set [19] the test system is Human immunodeficiency virus 1. Put plainly: Ratio of EC50 for HIV1 NL4-3 harboring Q58E mutation in protease encoding region infected in human […] cells to EC50 for HIV1 NL4-3 infected in human MT4 cells. It is filed as functional.

Broadly, the EC50 is the concentration at which the effect is half-maximal.

Take `CC(C)(C)NC(=O)[C@@H]1C[C@@H]2CCCC[C@@H]2CN1C[C@@H](O)[C@H](Cc1ccccc1)NC(=O)[C@H](CC(N)=O)NC(=O)c1ccc2ccccc2n1`: the concentration for a half-maximal effect (EC50) is 100 nM in data set [1]; 16 nM in data set [3]; over 1000 nM in data set [7]; 320 nM in [8]; 4 nM in data set [9]. Besides, the selectivity ratio in data set [2] was found to be 710. For the same molecule, the “Ratio EC50” value in data set [4] amounted to 36; in data set [5] it was 1; in data set [6], 4; in [10], 3; in [11], 4; in data set [12] it was 30. The “Ratio EC50” value in data set [13] came to 4.

With `CC(C)CN(C[C@@H](O)[C@H](Cc1ccccc1)NC(=O)O[C@H]1CCOC1)S(=O)(=O)c1ccc(N)cc1`, the EC50 in data set [14] is 400 nM; in [1], 160 nM; in data set [3], over 1000 nM; in [7], 210 nM; in [8] it was 660 nM; in data set [15], 220 nM. For the same molecule, in data set [9], the EC50 is 15 nM. In data set [2], the selectivity ratio was over 3000. Moreover, the “Ratio EC50” value was found to be 26 in data set [4]; 15 in [5]; 3 in data set [6]; 9 in data set [10]; 9 in data set [11]; 14 in data set [12]. Also, the “Ratio EC50” value in data set [13] is listed as 6.

As for `CC(C)(C)NC(=O)[C@@H]1CN(Cc2cccnc2)CCN1C[C@@H](O)C[C@@H](Cc1ccccc1)C(=O)N[C@H]1c2ccccc2C[C@H]1O.O`, the EC50 in data set [14] was over 1000 nM; in data set [1] it was over 1000 nM; in data set [3] it was 220 nM; in data set [7], over 1000 nM; in [8] it was over 1000 nM; in data set [15], over 1000 nM. The concentration for a half-maximal effect (EC50) in data set [9] amounted to 19 nM. Moreover, the selectivity ratio in data set [2] amounted to 1600. Moreover, the “Ratio EC50” value in data set [4] was over 48; in [5] it was 21; in [6], 19; in data set [10] it was 16; in data set [11] it was over 48; in data set [12], over 48. For the same molecule, the “Ratio EC50” value in data set [13] is 24.

For the molecule `COc1ccc(S(=O)(=O)N(C[C@@H]2CCC(=O)N2)C[C@@H](O)[C@H](Cc2ccccc2)NC(=O)O[C@@H]2C[C@@H]3CCO[C@@H]3C2)cc1`, the concentration giving a half-maximal response (EC50) stood at 15 nM in [16]; 41 nM in [14]; 14 nM in data set [1]; 15 nM in data set [18]; 37 nM in data set [3]; 140 nM in data set [7]. In addition, the EC50 in data set [8] was found to be 43 nM; in data set [15], 27 nM; in data set [9], 26 nM. Also, the “Ratio EC50” value in data set [17] is 1.4; in [4] it was 2; in data set [5], 3; in data set [6] it was 2; in data set [10], 1; in data set [19], 1.4. Also, the “Ratio EC50” value in [11], in data set [12] and in data set [13] was 1 each time. Further, the selectivity ratio in [2] is over 3600.

For `Cc1c(O)cccc1C(=O)N[C@@H](CSc1ccccc1)[C@H](O)CN1C[C@H]2CCCC[C@H]2C[C@H]1C(=O)NC(C)(C)C`, the concentration for a half-maximal effect (EC50) in [14] was over 1000 nM; in data set [1] it was 330 nM; in [3], 170 nM; in [7] it was 320 nM; in data set [8] it was over 1000 nM; in data set [15], 360 nM. Also, in data set [9], the EC50 is 23 nM. The “Ratio EC50” value was over 63 in [4]; 13 in [5]; over 56 in data set [6]; 14 in data set [10]; 23 in data set [11]; over 63 in data set [12]. In data set [13], the “Ratio EC50” value is recorded as 12.
